Results as given in ChEMBL document CHEMBL4422659, “Discovery of novel 4-phenyl-2-(pyrrolidinyl)nicotinamide derivatives as potent Nav1.1 activators” (Bioorg Med Chem Lett, 2019).
≈ marks a conversion by molar mass, not a printed value.

What was measured:
[1] = target: Sodium channel protein type 1 subunit alpha (Homo sapiens) (UniProt P35498); experiment: Activation of human Nav1.1 expressed in T-Rex-CHO cells assessed as change in decay time constant of channel currents at 1 uM at holding potential of -120 mV by automated patch-clamp electrophysiology assay relative to control; assay type: cell-based
In short: (§1)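 Human Nav1.1 stably expressed in CHO cells; inactivation current decay time constant (tau) measured on IonWorks automated patch platform; tau given as % of control; mean of N=5 unless noted, standard deviation reported.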

[2] = target: Sodium channel protein type 1 subunit alpha (Homo sapiens) (UniProt P35498); experiment: Activation of human Nav1.1 expressed in T-Rex-CHO cells assessed as change in decay time constant of channel currents at 0.3 uM at holding potential of -120 mV by automated patch-clamp electrophysiology assay relative to control; assay type: cell-based; in short: as §1
[3] = target: Sodium channel protein type 1 subunit alpha (Homo sapiens) (UniProt P35498); experiment: Activation of human Nav1.1 expressed in T-Rex-CHO cells assessed as change in decay time constant of channel currents at 3 uM at holding potential of -120 mV by automated patch-clamp electrophysiology assay relative to control; assay type: cell-based; in short: as §1
[4] = target: Sodium channel protein type 1 subunit alpha (Homo sapiens) (UniProt P35498); experiment: Activation of human Nav1.1 expressed in T-Rex-CHO cells assessed as change in decay time constant of channel currents at 1 uM by Q-patch assay relative to control; assay type: cell-based
In short: (§2)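 Human Nav1.1 in CHO cells, Q-patch automated patch clamp; current decay time constant (tau) and top current ratio expressed as % of control; mean of N=4 unless noted, standard deviation reported.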

[5] = target: Sodium channel protein type 1 subunit alpha (Homo sapiens) (UniProt P35498); experiment: Activation of human Nav1.1 expressed in T-Rex-CHO cells assessed as change in decay time constant of channel currents at 0.3 uM by Q-patch assay relative to control; assay type: cell-based; in short: as §2
[6] = target: Sodium channel protein type 1 subunit alpha (Homo sapiens) (UniProt P35498); experiment: Activation of human Nav1.1 expressed in T-Rex-CHO cells assessed as change in decay time constant of channel currents at 10 uM at holding potential of -120 mV by automated patch-clamp electrophysiology assay relative to control; assay type: cell-based; in short: as §1
[7] = 1-octanol/water partition co-efficient, log D of the compound at pH 7.4 by chromatographic analysis; assay type: physicochemical
[8] = target: Sodium channel protein type 1 subunit alpha (Homo sapiens) (UniProt P35498); experiment: Activation of human Nav1.1 expressed in T-Rex-CHO cells assessed as change in top peak current at 10 uM by Q-patch assay relative to control; assay type: cell-based; in short: as §2
[9] = target: Sodium channel protein type 1 subunit alpha (Homo sapiens) (UniProt P35498); experiment: Activation of human Nav1.1 expressed in T-Rex-CHO cells assessed as change in decay time constant of channel currents at 30 uM at holding potential of -120 mV by automated patch-clamp electrophysiology assay relative to control; assay type: cell-based; in short: as §1
[10] = target: Sodium channel protein type 1 subunit alpha (Homo sapiens) (UniProt P35498); experiment: Activation of human Nav1.1 expressed in T-Rex-CHO cells assessed as change in top peak current at 1 uM by Q-patch assay relative to control; assay type: cell-based; in short: as §2
[11] = target: Sodium channel protein type 1 subunit alpha (Homo sapiens) (UniProt P35498); experiment: Activation of human Nav1.1 expressed in T-Rex-CHO cells assessed as change in decay time constant of channel currents at 10 uM by Q-patch assay relative to control; assay type: cell-based; in short: as §2
[12] = Aqueous solubility of compound at pH 6.8 by UV absorbance method; assay type: physicochemical; conditions: buffer
In short: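 Solubility determined at pH 6.8.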

[13] = target: Sodium channel protein type 1 subunit alpha (Homo sapiens) (UniProt P35498); experiment: Activation of human Nav1.1 expressed in T-Rex-CHO cells assessed as change in decay time constant of channel currents at 3 uM by Q-patch assay relative to control; assay type: cell-based; in short: as §2
[14] = target: Sodium channel protein type 1 subunit alpha (Homo sapiens) (UniProt P35498); experiment: Activation of human Nav1.1 expressed in T-Rex-CHO cells assessed as change in top peak current at 3 uM by Q-patch assay relative to control; assay type: cell-based; in short: as §2
[15] = target: Sodium channel protein type 3 subunit alpha (Homo sapiens) (UniProt Q9NY46); experiment: Activation of human Nav1.3 expressed in CHO cells assessed as change in decay time constant of channel currents at 1 uM at holding potential of -120 mV by automated patch-clamp electrophysiology assay relative to control; assay type: cell-based
[16] = target: Sodium channel protein type 1 subunit alpha (Homo sapiens) (UniProt P35498); experiment: Activation of human Nav1.1 expressed in T-Rex-CHO cells assessed as change in decay time constant of channel currents at 0.1 uM by Q-patch assay relative to control; assay type: cell-based; in short: as §2
[17] = Drug uptake in mouse plasma at 30 mg/kg, ip measured at 1 hr by LC-MS/MS analysis; assay type: ADME, organism-based
In short: (§3)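 Mice dosed 30 mg/kg intraperitoneally; plasma and brain levels measured 1 h post-dose; brain/plasma ratio computed from total concentrations in brain and plasma.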

[18] = target: T1, Sodium channel protein type 5 subunit alpha (Homo sapiens, UniProt Q14524); experiment: Activation of human Nav1.5 expressed in T-Rex-CHO cells assessed as change in decay time constant of channel currents at 1 uM at holding potential of -120 mV by automated patch-clamp electrophysiology assay relative to control; assay type: cell-based
T1 sequence (Q14524 whole entry): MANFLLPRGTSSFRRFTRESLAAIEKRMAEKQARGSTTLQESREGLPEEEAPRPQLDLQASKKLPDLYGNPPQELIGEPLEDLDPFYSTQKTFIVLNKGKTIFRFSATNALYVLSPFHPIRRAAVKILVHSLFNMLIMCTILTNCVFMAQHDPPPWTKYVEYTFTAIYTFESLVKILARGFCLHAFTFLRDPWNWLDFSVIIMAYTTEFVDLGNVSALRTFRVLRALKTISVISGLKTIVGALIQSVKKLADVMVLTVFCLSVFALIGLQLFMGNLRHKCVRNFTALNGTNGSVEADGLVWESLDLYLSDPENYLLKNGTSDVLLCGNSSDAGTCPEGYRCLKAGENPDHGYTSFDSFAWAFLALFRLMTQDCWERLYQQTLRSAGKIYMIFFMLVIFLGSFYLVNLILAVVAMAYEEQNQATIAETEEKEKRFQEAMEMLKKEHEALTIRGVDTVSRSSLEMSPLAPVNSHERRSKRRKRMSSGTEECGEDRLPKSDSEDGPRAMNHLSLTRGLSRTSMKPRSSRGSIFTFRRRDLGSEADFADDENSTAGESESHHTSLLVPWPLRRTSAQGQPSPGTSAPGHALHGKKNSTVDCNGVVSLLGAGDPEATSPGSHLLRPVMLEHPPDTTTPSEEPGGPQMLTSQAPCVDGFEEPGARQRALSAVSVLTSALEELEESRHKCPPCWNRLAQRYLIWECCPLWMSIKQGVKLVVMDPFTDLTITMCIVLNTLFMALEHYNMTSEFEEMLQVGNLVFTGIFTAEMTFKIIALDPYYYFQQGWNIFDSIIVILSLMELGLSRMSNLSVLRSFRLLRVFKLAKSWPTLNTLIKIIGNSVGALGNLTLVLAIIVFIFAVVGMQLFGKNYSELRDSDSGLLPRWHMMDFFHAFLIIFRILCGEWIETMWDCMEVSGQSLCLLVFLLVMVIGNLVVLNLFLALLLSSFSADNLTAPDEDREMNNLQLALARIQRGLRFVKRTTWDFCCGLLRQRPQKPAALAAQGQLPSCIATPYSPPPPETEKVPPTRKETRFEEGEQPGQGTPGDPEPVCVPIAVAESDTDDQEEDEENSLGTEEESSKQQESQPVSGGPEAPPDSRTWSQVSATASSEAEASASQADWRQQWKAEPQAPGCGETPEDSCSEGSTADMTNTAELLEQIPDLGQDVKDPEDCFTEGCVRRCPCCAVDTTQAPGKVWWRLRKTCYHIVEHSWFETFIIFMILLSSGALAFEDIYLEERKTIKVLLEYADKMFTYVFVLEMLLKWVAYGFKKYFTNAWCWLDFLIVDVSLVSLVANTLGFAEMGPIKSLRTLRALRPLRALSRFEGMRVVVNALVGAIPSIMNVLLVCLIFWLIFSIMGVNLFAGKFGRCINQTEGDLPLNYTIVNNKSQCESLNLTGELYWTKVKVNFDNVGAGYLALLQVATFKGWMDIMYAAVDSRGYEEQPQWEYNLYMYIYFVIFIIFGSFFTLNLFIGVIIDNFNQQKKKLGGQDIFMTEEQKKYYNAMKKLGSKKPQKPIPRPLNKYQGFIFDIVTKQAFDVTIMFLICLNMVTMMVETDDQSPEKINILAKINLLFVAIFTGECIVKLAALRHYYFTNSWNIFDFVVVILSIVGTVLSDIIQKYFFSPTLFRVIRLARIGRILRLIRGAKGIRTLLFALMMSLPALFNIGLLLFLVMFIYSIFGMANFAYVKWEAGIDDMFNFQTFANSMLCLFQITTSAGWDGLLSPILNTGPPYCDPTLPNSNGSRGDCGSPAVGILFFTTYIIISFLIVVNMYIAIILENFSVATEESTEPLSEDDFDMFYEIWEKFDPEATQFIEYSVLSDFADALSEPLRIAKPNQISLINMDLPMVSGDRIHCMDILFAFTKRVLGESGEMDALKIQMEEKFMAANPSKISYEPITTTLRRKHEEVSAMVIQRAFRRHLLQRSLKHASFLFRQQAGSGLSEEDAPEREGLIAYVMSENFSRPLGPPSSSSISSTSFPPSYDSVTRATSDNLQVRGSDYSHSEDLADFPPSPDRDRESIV

[19] = target: Sodium channel protein type 2 subunit alpha (Homo sapiens) (UniProt Q99250); experiment: Activation of human Nav1.2 expressed in T-Rex-CHO cells assessed as change in decay time constant of channel currents at 1 uM at holding potential of -120 mV by automated patch-clamp electrophysiology assay relative to control; assay type: cell-based
Chain of Sodium channel protein type 2 subunit alpha (Homo sapiens) (Q99250 whole entry, looked up): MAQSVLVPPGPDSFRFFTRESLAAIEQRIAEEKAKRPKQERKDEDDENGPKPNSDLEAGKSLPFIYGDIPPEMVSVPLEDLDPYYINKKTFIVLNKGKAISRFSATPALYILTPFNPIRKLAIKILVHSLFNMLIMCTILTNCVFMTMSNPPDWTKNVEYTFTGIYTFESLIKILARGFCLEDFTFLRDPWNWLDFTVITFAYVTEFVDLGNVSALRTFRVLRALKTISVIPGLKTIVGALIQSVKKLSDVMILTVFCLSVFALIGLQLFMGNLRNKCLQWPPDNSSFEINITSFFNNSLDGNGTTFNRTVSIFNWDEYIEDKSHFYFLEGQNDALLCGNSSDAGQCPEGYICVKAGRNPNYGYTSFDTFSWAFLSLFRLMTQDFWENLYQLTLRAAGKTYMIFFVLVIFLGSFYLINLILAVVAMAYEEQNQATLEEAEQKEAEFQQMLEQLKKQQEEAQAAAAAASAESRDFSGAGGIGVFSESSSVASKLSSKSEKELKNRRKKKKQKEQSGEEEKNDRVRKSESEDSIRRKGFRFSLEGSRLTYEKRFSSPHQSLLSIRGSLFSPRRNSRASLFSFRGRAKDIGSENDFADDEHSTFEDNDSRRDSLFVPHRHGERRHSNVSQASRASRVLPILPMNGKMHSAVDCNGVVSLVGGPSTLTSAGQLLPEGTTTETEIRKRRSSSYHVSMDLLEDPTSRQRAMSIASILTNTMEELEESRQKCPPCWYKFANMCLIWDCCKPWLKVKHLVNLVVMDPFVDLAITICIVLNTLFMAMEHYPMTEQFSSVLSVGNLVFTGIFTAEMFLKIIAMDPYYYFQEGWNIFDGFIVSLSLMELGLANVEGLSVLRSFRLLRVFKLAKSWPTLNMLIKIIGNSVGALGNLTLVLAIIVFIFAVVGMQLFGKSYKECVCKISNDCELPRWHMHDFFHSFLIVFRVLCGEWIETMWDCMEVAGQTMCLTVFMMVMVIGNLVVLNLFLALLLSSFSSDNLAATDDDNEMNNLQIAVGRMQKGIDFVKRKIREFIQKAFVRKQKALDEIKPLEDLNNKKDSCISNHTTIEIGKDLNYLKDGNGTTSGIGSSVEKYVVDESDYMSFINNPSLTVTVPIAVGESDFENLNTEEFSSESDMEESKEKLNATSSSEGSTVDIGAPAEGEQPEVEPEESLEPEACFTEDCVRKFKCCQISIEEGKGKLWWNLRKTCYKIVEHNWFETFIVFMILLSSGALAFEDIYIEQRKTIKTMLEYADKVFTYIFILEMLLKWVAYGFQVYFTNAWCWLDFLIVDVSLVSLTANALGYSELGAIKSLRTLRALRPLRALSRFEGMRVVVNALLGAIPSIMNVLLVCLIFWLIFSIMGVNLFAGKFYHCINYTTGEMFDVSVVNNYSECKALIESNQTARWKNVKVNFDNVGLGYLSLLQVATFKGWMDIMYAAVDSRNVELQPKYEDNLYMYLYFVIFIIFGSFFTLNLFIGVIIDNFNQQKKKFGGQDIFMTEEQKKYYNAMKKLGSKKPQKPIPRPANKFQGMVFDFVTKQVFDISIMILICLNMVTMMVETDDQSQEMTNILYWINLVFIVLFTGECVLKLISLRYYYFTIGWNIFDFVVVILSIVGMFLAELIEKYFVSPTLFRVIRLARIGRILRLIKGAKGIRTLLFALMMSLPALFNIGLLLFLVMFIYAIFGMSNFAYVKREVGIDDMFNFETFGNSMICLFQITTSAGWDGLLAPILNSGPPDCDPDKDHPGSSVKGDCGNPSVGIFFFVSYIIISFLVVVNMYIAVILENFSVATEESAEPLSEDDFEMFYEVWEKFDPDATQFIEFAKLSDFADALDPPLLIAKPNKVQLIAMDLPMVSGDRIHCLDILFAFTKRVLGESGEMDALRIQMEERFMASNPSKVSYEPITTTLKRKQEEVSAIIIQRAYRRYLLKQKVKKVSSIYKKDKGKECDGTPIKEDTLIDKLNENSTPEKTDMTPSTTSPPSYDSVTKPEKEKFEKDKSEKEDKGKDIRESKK

[20] = target: Sodium channel protein type 2 subunit alpha (Homo sapiens) (UniProt Q99250); experiment: Activation of human Nav1.2 expressed in T-Rex-CHO cells assessed as change in peak current at 1 uM by Q-patch assay relative to control; assay type: cell-based
[21] = Ratio of drug level in brain to plasma in mouse at 30 mg/kg, ip measured at 1 hr by LC-MS/MS analysis; assay type: ADME, organism-based; conditions: brain and plasma; in short: as §3
[22] = tested on: human MDR1; experiment: Efflux ratio of permeability across pig LLC-PK1 cells expressing human MDR1 at 1 uM after 1 hr by LC-MS/MS analysis; assay type: ADME, cell-based, Sus scrofa
In short: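 Efflux ratio measured in LLC-PK1 cells over-expressing human MDR1, substrate at 1 μM.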

[23] = target: T1, Sodium channel protein type 5 subunit alpha; experiment: Activation of human Nav1.5 expressed in T-Rex-CHO cells assessed as change in peak current at 1 uM by Q-patch assay relative to control; assay type: cell-based
[24] = target: Sodium channel protein type 8 subunit alpha (Homo sapiens) (UniProt Q9UQD0); experiment: Activation of human Nav1.6 expressed in T-Rex-CHO cells assessed as change in peak current at 1 uM by Q-patch assay relative to control; assay type: cell-based
[25] = target: Sodium channel protein type 8 subunit alpha (Homo sapiens) (UniProt Q9UQD0); experiment: Activation of human Nav1.6 expressed in T-Rex-CHO cells assessed as change in decay time constant of channel currents at 1 uM at holding potential of -120 mV by automated patch-clamp electrophysiology assay relative to control; assay type: cell-based
[26] = target: Sodium channel protein type 3 subunit alpha (Homo sapiens) (UniProt Q9NY46); experiment: Activation of human Nav1.3 expressed in CHO cells assessed as change in peak current at 1 uM by Q-patch assay relative to control; assay type: cell-based
[27] = Fraction unbound in mouse brain at 30 mg/kg, ip measured at 1 hr by LC-MS/MS analysis; assay type: ADME, organism-based
In short: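 Brain protein binding ratio determined for brain exposure study in mice given 30 mg/kg i.p., sampled at 1 h.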

[28] = Free drug level in mouse brain at 30 mg/kg, ip measured at 1 hr by LC-MS/MS analysis; assay type: ADME, organism-based; conditions: in vivo
In short: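 Free brain concentration derived from total brain level 1 h after 30 mg/kg i.p. in mice and the brain protein binding ratio.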

[29] = Drug uptake in mouse brain at 30 mg/kg, ip measured at 1 hr by LC-MS/MS analysis; assay type: ADME, organism-based; conditions: read-out: Drug uptake; in short: as §3
[30] = target: Sodium channel protein type 1 subunit alpha (Homo sapiens) (UniProt P35498); experiment: Activation of human Nav1.1 expressed in T-Rex-CHO cells assessed as change in decay time constant of channel currents at 0.03 uM by Q-patch assay relative to control; assay type: cell-based; in short: as §2

CC(C)c1ccc(NC(=O)c2c(-c3cc(F)ccc3F)cncc2N2CC[C@H](F)C2)cn1
Activity [1]: 124% | Activity [2]: 92%

CC(C)c1ccc(NC(=O)c2c(-c3ccoc3)ncnc2N2CC[C@H](F)C2)cn1
Activity [1]: 80% | Activity [3]: 115%

CC(C)c1ccc(NC(=O)c2c(-c3ccc(Cl)cc3)ncnc2N2CC[C@H](F)C2)cn1
Activity [1]: 107% | Activity [4]: 682% | Activity [5]: 170% | Activity [3]: 257% | Activity [6]: 342%

CC(C)c1ccc(NC(=O)c2c(-c3ccccc3)ncnc2N2CC[C@H](F)C2)cn1
Activity [1]: 102% | Activity [4]: 332% | Activity [5]: 255% | Activity [3]: 302%

CC(C)c1ccc(NC(=O)c2c(-c3ccc(Cl)cc3)ncnc2N2CCCCC2)cn1
Activity [3]: 110% | Activity [6]: 105%

CC(C)c1ccc(NC(=O)c2c(-c3ccc(Cl)cc3)cccc2N2CCOCC2)cn1
Activity [3]: 99% | Activity [6]: 110%

CCN(CC)c1ncnc(-c2ccc(Cl)cc2)c1C(=O)Nc1ccc(C(C)C)nc1
Activity [3]: 96% | Activity [6]: 74%

CC(C)c1ccc(NC(=O)c2c(-c3ccco3)ncnc2N2CC[C@H](F)C2)cn1
Activity [1]: 86% | Activity [3]: 98%

Cc1cc(C)c(NC(=O)c2c(-c3ccc(Cl)cc3)noc2N2CCOCC2)c(C)c1
chromatographic logD [7]: 3.43 | Activity [4]: 113% | Activity [8]: 86% | Activity [9]: 138% | Activity [10]: 92% | Activity [11]: 179% | solubility [12]: 0.9 µg/mL (≈ 2.11 µM) | Activity [13]: 120% | Activity [14]: 86% | Activity [3]: 99% | Activity [6]: 102%

CC(C)c1ccc(NC(=O)c2c(-c3ccccc3F)ncnc2N2CC[C@H](F)C2)cn1
Activity [1]: 135% | Activity [4]: 1400% | Activity [5]: 711% | Activity [3]: 391%

CC(C)c1ccc(NC(=O)c2c(-c3cc(F)ccc3F)ccnc2N2CC[C@H](F)C2)cn1
Activity [15]: 826% | Activity [1]: 492% | Activity [16]: 1200% | Activity [4]: 1900% | concentration at 1 h [17]: 968 ng/mL | Activity [18]: 108% | Activity [2]: 176% | Activity [19]: 106% | Activity [20]: 94% | Activity [10]: 144% | Kp at 1 h [21]: 0.2 | efflux ratio at 1 h, 1 µM [22]: 1 | Activity [23]: 94% | Activity [24]: 100% | Activity [25]: 102% | Activity [26]: 129% | fraction unbound at 1 h [27]: 0.029 | Drug uptake(free) [28]: 13 nM | concentration at 1 h [29]: 193 ng/g | Activity [30]: 255%

CC(C)c1ccc(NC(=O)c2c(-c3ccn(C)n3)ncnc2N2CC[C@H](F)C2)cn1
Activity [1]: 80% | Activity [3]: 87%
